Test results published in ChEMBL document CHEMBL1772996, “Bioactive constituents from the roots of Panax japonicus var. major and development of a LC-MS/MS method for distinguishing between natural and artifactual compounds” (J Nat Prod, 2011).
In brackets after ≈: the same amount, converted by molar mass. Activity calls are given as the source filed them. The calls are words filed in the database; no cut-off is given here.

What was measured:
[1] = system: Neutrophil; experiment: Inhibition of fMLP/CB-stimulated superoxide anion generation in human neutrophils; assay type: functional, cell-based
In short: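 Isolated human neutrophils (dextran sedimentation, Ficoll Hypaque, hypotonic lysis; >98% viable) with 0.5 mg/mL ferricytochrome c and 1 mM Ca2+, 37 °C 2 min, compound 5 min; CB 1 μg/mL 3 min, then 100 nM FMLP 10 min; SOD-inhibitable cytochrome c reduction followed continuously at 550 nm with stirring; mean ± S.E.M., n = 3–4; top concentration 30 μM.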

[2] = system: Neutrophil; experiment: Inhibition of fMLP/CB-activated human neutrophil degranulation assessed as inhibition of elastase release at 30 uM using MeO-Suc-Ala-Ala-Pro-Val-p-nitroanilide as a substrate after 5 mins relative to control; assay type: functional
In short: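 Isolated human neutrophils (dextran sedimentation, Ficoll Hypaque, hypotonic erythrocyte lysis; >98% viable by trypan blue) at 5×10^5/mL in Ca2+-free HBSS pH 7.4 with 100 μM MeO-Suc-Ala-Ala-Pro-Val-p-nitroanilide. Equilibrated 37 °C 2 min, compound 5 min, then activated with 100 nM fMLP plus 0.5 μg/mL CB. A405 monitored continuously. Expressed as % of initial elastase release rate in drug-free fMLP/CB control; mean ± S.E.M., n = 3–4.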

[3] = system: KB; experiment: Cytotoxicity against human KB cells assessed as growth inhibition after 3 days by sulforhodamine B assay; assay type: functional
[4] = system: DU-145; experiment: Cytotoxicity against human DU145 cells assessed as growth inhibition after 3 days by sulforhodamine B assay; assay type: functional
[5] = system: A549; experiment: Cytotoxicity against human A549 cells assessed as growth inhibition after 3 days by sulforhodamine B assay; assay type: functional, cell-based
[6] = system: HCT-8; experiment: Cytotoxicity against human HCT8 cells assessed as growth inhibition after 3 days by sulforhodamine B assay; assay type: functional, cell-based
[7] = system: Neutrophil; experiment: Inhibition of fMLP/CB-stimulated superoxide anion generation in human neutrophils at 30 uM relative to control; assay type: functional
In short: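 Neutrophils isolated by dextran sedimentation, Ficoll Hypaque and hypotonic lysis, kept in Ca2+-free HBSS pH 7.4 at 4 °C. Given 0.5 mg/mL ferricytochrome c and 1 mM Ca2+, equilibrated 37 °C 2 min, compound 5 min. CB 1 μg/mL for 3 min, then 100 nM fMLP for 10 min. SOD-inhibitable ferricytochrome c reduction followed at 550 nm with stirring; mean ± S.E.M., n = 3–4.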

[8] = system: Neutrophil; experiment: Inhibition of fMLP/CB-activated human neutrophil degranulation assessed as inhibition of elastase release using MeO-Suc-Ala-Ala-Pro-Val-p-nitroanilide as a substrate after 5 mins; assay type: functional, cell-based
In short: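 Neutrophils from dextran sedimentation, Ficoll Hypaque centrifugation and hypotonic erythrocyte lysis (>98% viable by trypan blue), held in Ca2+-free HBSS pH 7.4 at 4 °C; 5×10^5/mL cells with 100 μM substrate equilibrated 37 °C 2 min, compound 5 min, then 100 nM FMLP plus 0.5 μg/mL CB; A405 monitored continuously; expressed as % of initial rate in drug-free activated control; mean ± S.E.M., n = 3–4; top concentration 30 μM.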

| SMILES | IC50 [1] [µM] | inhibition at 30 µM [2] [%] | growth inhibition (GI) [3] | growth inhibition (GI) [4] | growth inhibition (GI) [5] | growth inhibition (GI) [6] | inhibition at 30 µM [7] [%] | IC50 [8] [µM] | GI50 ([3]; 72 h) [µg/mL] | GI50 ([4]; DU-145, 72 h) [µg/mL] |
| --- | --- | --- | --- | --- | --- | --- | --- | --- | --- | --- |
| CCCCOC(=O)[C@H]1O[C@@H](O[C@H]2CC[C@]3(C)[C@H]4CC=C5[C@@H]6CC(C)(C)CC[C@]6(C(=O)O[C@@H]6O[C@H](CO)[C@@H](O)[C@H](O)[C@H]6O)CC[C@@]5(C)[C@]4(C)CC[C@H]3C2(C)C)[C@H](O[C@@H]2OC[C@@H](O)[C@H](O)[C@H]2O)[C@@H](O)[C@@H]1O | 21.2 | 20 | inactive | inactive | inactive | inactive |  |  |  |  |
| CC1(C)CC[C@]2(C(=O)O[C@@H]3O[C@H](CO)[C@@H](O)[C@H](O)[C@H]3O)CC[C@]3(C)C(=CC[C@@H]4[C@@]5(C)CC[C@H](O[C@@H]6O[C@H](C(=O)O)[C@@H](O[C@@H]7O[C@@H](CO)[C@H](O)[C@H]7O)[C@H](O)[C@H]6O)C(C)(C)[C@@H]5CC[C@]43C)[C@@H]2C1 |  | 27.6 | inactive | inactive | inactive | inactive | 14.6 |  |  |  |
| COC(=O)[C@H]1O[C@@H](O[C@H]2CC[C@]3(C)[C@H]4CC=C5[C@@H]6CC(C)(C)CC[C@]6(C(=O)O[C@@H]6O[C@H](CO)[C@@H](O)[C@H](O)[C@H]6O)CC[C@@]5(C)[C@]4(C)CC[C@H]3C2(C)C)[C@H](O)[C@@H](O)[C@@H]1O[C@@H]1O[C@@H](CO)[C@H](O)[C@H]1O | 19.7 | 27.5 | inactive | inactive | inactive | inactive |  |  |  |  |
| CC(C)(O)[C@@H]1CC[C@@](C)([C@H]2CC[C@]3(C)[C@@H]2[C@H](O)C[C@@H]2[C@@]4(C)CC[C@H](O)C(C)(C)[C@@H]4[C@@H](O[C@@H]4O[C@H](CO)[C@@H](O)[C@H](O)[C@H]4O[C@@H]4O[C@H](CO)[C@@H](O)[C@H](O)[C@H]4O)C[C@]23C)O1 |  | -4.95 | inactive | inactive | inactive | inactive | 7.4 |  |  |  |
| CC1(C)CC[C@]2(C(=O)O[C@@H]3O[C@H](CO)[C@@H](O)[C@H](O)[C@H]3O)CC[C@]3(C)C(=CC[C@@H]4[C@@]5(C)CC[C@H](O)C(C)(C)[C@@H]5CC[C@]43C)[C@@H]2C1 |  |  | inactive | inactive | inactive | inactive | 43.6 | 9.64 |  |  |
| CC(C)=CC/C=C(\C)[C@H]1CC[C@]2(C)[C@@H]1[C@H](O)C[C@@H]1[C@@]3(C)CC[C@H](O[C@@H]4O[C@H](CO)[C@@H](O)[C@H](O)[C@H]4O[C@@H]4O[C@H](CO)[C@@H](O)[C@H](O)[C@H]4O)C(C)(C)[C@@H]3CC[C@]12C |  |  | inactive | inactive | inactive | inactive |  |  |  |  |
| CC(C)=CCC[C@@](C)(O)[C@H]1CC[C@]2(C)[C@@H]1[C@H](O)C[C@@H]1[C@@]3(C)CC[C@H](O[C@@H]4O[C@H](CO)[C@@H](O)[C@H](O)[C@H]4O[C@@H]4O[C@H](CO)[C@@H](O)[C@H](O)[C@H]4O)C(C)(C)[C@@H]3CC[C@]12C |  |  | inactive | inactive | inactive | inactive |  |  |  |  |
| CC(C)=CCC[C@](C)(O)[C@H]1CC[C@]2(C)[C@@H]1[C@H](O)C[C@@H]1[C@@]3(C)CC[C@H](O[C@@H]4O[C@H](CO)[C@@H](O)[C@H](O)[C@H]4O[C@@H]4O[C@H](CO)[C@@H](O)[C@H](O)[C@H]4O)C(C)(C)[C@@H]3CC[C@]12C |  |  | inactive | inactive | inactive | inactive |  |  |  |  |
| CC(C)=CCC[C@](C)(O[C@@H]1O[C@H](CO[C@@H]2O[C@H](CO)[C@@H](O)[C@H](O)[C@H]2O)[C@@H](O)[C@H](O)[C@H]1O)[C@H]1CC[C@]2(C)[C@@H]1[C@H](O)C[C@@H]1[C@@]3(C)CC[C@H](O[C@@H]4O[C@H](CO)[C@@H](O)[C@H](O)[C@H]4O[C@@H]4O[C@H](CO)[C@@H](O)[C@H](O)[C@H]4O)C(C)(C)[C@@H]3CC[C@]12C [GINSENOSIDE RB1] |  | 7.36 | inactive | inactive | inactive | inactive | 10.8 |  |  |  |
| CC(C)=CCC[C@](C)(O[C@@H]1O[C@H](CO)[C@@H](O)[C@H](O)[C@H]1O)[C@H]1CC[C@]2(C)[C@@H]1[C@H](O)C[C@@H]1[C@@]3(C)CC[C@H](O[C@@H]4O[C@H](CO)[C@@H](O)[C@H](O)[C@H]4O[C@@H]4O[C@H](CO)[C@@H](O)[C@H](O)[C@H]4O)C(C)(C)[C@@H]3CC[C@]12C [GINSENOSIDE RD] |  | 2.88 | inactive | inactive | inactive | inactive | -3.54 |  |  |  |
| CC(C)=CCC[C@](C)(O)[C@H]1CC[C@]2(C)[C@@H]1[C@H](O)C[C@@H]1[C@@]3(C)CC[C@H](O)C(C)(C)[C@@H]3[C@@H](O[C@@H]3O[C@H](CO)[C@@H](O)[C@H](O)[C@H]3O[C@@H]3O[C@H](CO)[C@@H](O)[C@H](O)[C@H]3O)C[C@]12C [GINSENOSIDE RF] |  | 29.5 | inactive | inactive | inactive | inactive | 8.94 |  |  |  |
| CC(C)=CCC[C@](C)(O[C@@H]1O[C@H](CO)[C@@H](O)[C@H](O)[C@H]1O)[C@H]1CC[C@]2(C)[C@@H]1[C@H](O)C[C@@H]1[C@@]3(C)CC[C@H](O)C(C)(C)[C@@H]3[C@@H](O[C@@H]3O[C@H](CO)[C@@H](O)[C@H](O)[C@H]3O)C[C@]12C [GINSENOSIDE RG1] |  | 19 | inactive | inactive | inactive | inactive | 14.1 |  |  |  |
| C/C(=C/CC[C@](C)(O)[C@H]1CC[C@]2(C)[C@@H]1[C@H](O)C[C@@H]1[C@@]3(C)CC[C@H](O)C(C)(C)[C@@H]3[C@@H](O[C@@H]3O[C@H](CO)[C@@H](O)[C@H](O)[C@H]3O[C@@H]3O[C@H](CO)[C@@H](O)[C@H](O)[C@H]3O)C[C@]12C)CO [PANAJAPONOL A] |  | 42 |  |  | Active | Active | 20.3 |  | 6.3 (≈ 7.71 µM) | 7.3 (≈ 8.93 µM) |
| CC[C@H](CC[C@@H](C)[C@H]1CC[C@H]2[C@@H]3CC=C4C[C@@H](O[C@@H]5O[C@H](CO)[C@@H](O)[C@H](O)[C@H]5O)CC[C@]4(C)[C@H]3CC[C@]12C)C(C)C [SITOGLUSIDE] |  | 21.7 | inactive | inactive | inactive | inactive | 7.45 |  |  |  |
| CC1(C)CC[C@]2(C(=O)O[C@@H]3O[C@H](CO)[C@@H](O)[C@H](O)[C@H]3O)CC[C@]3(C)C(=CC[C@@H]4[C@@]5(C)CC[C@H](O[C@@H]6O[C@H](C(=O)O)[C@@H](O[C@H]7O[C@@H](CO)[C@H](O)[C@H]7O)[C@H](O[C@@H]7O[C@H](CO)[C@@H](O)[C@H](O)[C@H]7O)[C@H]6O)C(C)(C)[C@@H]5CC[C@]43C)[C@@H]2C1 [STIPULEANOSIDE R2] |  | 23.7 | inactive | inactive | inactive | inactive | 0.78 |  |  |  |
